Some results are limits rather than exact numbers.

Series [1] has as its system Human immunodeficiency virus 1. The series can be described thus: Antiviral activity against efavirenz-resistant HIV1 harboring RT 100I, 103R, 179D, 225H mutant infected in human MT4 cells assessed as inhibition of virus-induced cytopathogenicity after 4 days by MTT assay. The format is functional, organism-based. Conditions: Human immunodeficiency virus 1, MT4. Summed up: (§1)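 MT-4 cells grown at 37 °C, 5% CO2 in RPMI-1640 with 10% FCS, penicillin and streptomycin. Compounds taken up in DMSO at […] (stock), then diluted in medium. 1 × 10^4 cells per well with serial compound dilutions, then HIV-1 inoculum sized to give complete cytopathogenicity by day 4. Viability read by MTT. […] Mean of three independent determinations.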
(Protection from cytopathic effect is a common read-out in antiviral testing.)

Series [2] is described as follows: Cytotoxicity against human MT4 cells after 96 hrs by MTT assay. The format is cell-based. Summed up: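 Serial compound dilutions (from DMSO stocks at […]) are added, then cells are held 96 h at 37 °C in humidified 5% CO2. Viability is read by MTT. The value is the concentration reducing proliferation by 50%, as the mean of three independent determinations, run in parallel with the antiviral assays.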
For orientation: Tetrazolium assays rely on reduction of a dye to a coloured formazan, in cell work by metabolically active cells.

For series [3], the system named is Human immunodeficiency virus 1. In words: Antiviral activity against wild type HIV1 3B infected in human MT4 cells assessed as inhibition of virus-induced cytopathogenicity after 4 days by MTT assay. The format is functional, organism-based. Particulars: Human immunodeficiency virus 1, 3B, MT4, 96 h. Summed up: as §1
The subject of series [4] is Human immunodeficiency virus 1. In words: Antiviral activity against […] HIV1 harboring Y181C mutant infected in human MT4 cells assessed as inhibition of virus-induced cytopathogenicity after 4 days by MTT assay. In kind it is functional, organism-based. Particulars: Human immunodeficiency virus 1, MT4, 96 h. Summed up: as §1
The subject of series [5] is Human immunodeficiency virus 1. In words: Antiviral activity against […] HIV1 harboring 103N, 181C mutant infected in human MT4 cells assessed as inhibition of virus-induced cytopathogenicity after 4 days by MTT assay. Conditions: Human immunodeficiency virus 1, MT4, 96 h. The format is functional, organism-based. In short, it runs like this: as §1
The test system of series [6] is Human immunodeficiency virus 1. In words: Antiviral activity against zidovudine-resistant HIV1 harboring RT 67N, 70R, 215F, 219Q mutant infected in human MT4 cells assessed as inhibition of virus-induced cytopathogenicity after 4 days by MTT assay. The format is functional, organism-based. Particulars: Human immunodeficiency virus 1, MT4, 96 h. Summed up: as §1
In series [7] the test system is Human immunodeficiency virus 1. In words: Antiviral activity against saquinavir-resistant HIV1 infected in human MT4 cells assessed as inhibition of virus-induced cytopathogenicity after 4 days by MTT assay. The format is functional, organism-based. Conditions: Human immunodeficiency virus 1, MT4, 96 h. Summed up:
as §1

Series [8] has as its system Human immunodeficiency virus 1. In words: Antiviral activity against MDR-resistant HIV1 harboring 41L, 74V, 106A, 215Y mutant infected in human MT4 cells assessed as inhibition of virus-induced cytopathogenicity after 4 days by MTT assay. The format is functional, organism-based. Conditions: Human immunodeficiency virus 1, MT4, 96 h. Summed up:
as §1

The subject of series [9] is Human immunodeficiency virus 1. The series can be described thus: Antiviral activity against TMC125-resistant HIV1 harboring RT 109M, 138K, 190E mutant infected in human MT4 cells assessed as inhibition of virus-induced cytopathogenicity after 4 days by MTT assay. The format is functional, organism-based. Conditions: Human immunodeficiency virus 1, MT4, 96 h. In short, it runs like this:
as §1

Series [10] deals with Human immunodeficiency virus 1. In words: Antiviral activity against 6-[(3,5-Dimethylphenyl)fluoromethyl]-5-ethyl-1-{[[4-(3-hydroxyprop-1-ynyl)benzyl]oxy]methyl}pyrimidine-2,4(1H,3H)-dione-resistant HIV1 harboring RT 106I, 181C mutant infected in human MT4 cells assessed as inhibition of virus-induced cytopathogenicity after 4 days by MTT assay. In kind it is functional, organism-based. Particulars: Human immunodeficiency virus 1, MT4. In short, it runs like this: as §1

Series [11] relates to Human immunodeficiency virus 1. The series can be described thus: Antiviral activity against TMC120-resistant HIV1 harboring RT 100I, 138G mutant infected in human MT4 cells assessed as inhibition of virus-induced cytopathogenicity after 4 days by MTT assay. The format is functional, organism-based. Conditions: Human immunodeficiency virus 1, MT4, 96 h. In short, it runs like this:
as §1

Series [12] deals with Human immunodeficiency virus 1. In words: Antiviral activity against MC1220-resistant HIV1 harboring RT 100I, 179D, 181C mutant infected in human MT4 cells assessed as inhibition of virus-induced cytopathogenicity after 4 days by MTT assay. Conditions: Human immunodeficiency virus 1, MT4, 96 h. The format is functional, organism-based. Summed up: as §1

What is called EC50 is the concentration at which the effect is half-maximal. In general, CC50 refers to the concentration that lowers cell viability or growth by half. Higher therefore signals lower toxicity to the cells. As to `CCOCn1c(C(F)c2cc(C)cc(C)c2)c(CC)c(=O)[nH]c1=O` (configuration not stated), the EC50 worked out at 6000 nM in series [1]; 5 nM in [3]; 300 nM in series [4]; 2000 nM in [5]; 40 nM in [6]; 9000 nM in series [7]. The CC50 at 96 h in series [2] was found to be 85000 nM.
For `C=CCOCn1c(C(F)c2cc(C)cc(C)c2)c(CC)c(=O)[nH]c1=O` (configuration not stated), the EC50 in series [1] amounted to 2000 nM; in series [3], 4 nM; in series [4], 200 nM; in series [5] it was 1600 nM; in series [6] it was 50 nM; in [7], 4200 nM. In series [2], this compound displayed a half-maximal cytotoxic concentration (CC50) at 96 h of 64000 nM.
Regarding `C=C(C)COCn1c(C(F)c2cc(C)cc(C)c2)c(CC)c(=O)[nH]c1=O` (configuration not stated), the EC50 is 4000 nM in [1]; 8 nM in series [3]; 400 nM in [4]; 7000 nM in series [5]; 70 nM in [6]; 3400 nM in series [8]. For the same compound, the EC50 in series [7] is 3800 nM. The compound further yielded a CC50 at 96 h in series [2] of 40000 nM.
Regarding `CCc1c(C(F)c2cc(C)cc(C)c2)n(COCc2ccc(I)cc2)c(=O)[nH]c1=O` (configuration not stated), the EC50 in series [1] was determined as 1400 nM; in series [3], 400 nM; in series [4], 200 nM; in [5] it was 2000 nM; in [6], 300 nM; in series [8], 1500 nM. Besides, the EC50 in series [7] is 1200 nM. In series [2], this compound registered a cytotoxic concentration (CC50) at 96 h of 43000 nM.
For the compound `CCc1c(C(F)c2cc(C)cc(C)c2)[nH]c(=O)n(COCc2ccc(I)cc2)c1=O` (configuration not stated), the EC50 in series [1] was more than 100000 nM; in [3] it was 9000 nM; in series [4], more than 100000 nM; in series [5], more than 100000 nM; in series [6], 11000 nM; in [8], more than 100000 nM. Further, in series [7], the EC50 was 23000 nM. In addition, in series [2], the 50% cytotoxic concentration (CC50) at 96 h is more than 100000 nM.
With `CCc1c(C(F)c2cc(C)cc(C)c2)n(COCc2ccc(C#CC=O)cc2)c(=O)[nH]c1=O` (configuration not stated), the 50% effective concentration (EC50) came to 2400 nM in [1]; 80 nM in series [3]; 400 nM in [4]; 14000 nM in [5]; 100 nM in [6]; 2300 nM in series [8]. Further, the EC50 in [7] is 5200 nM. In series [2], the CC50 at 96 h was determined as 27000 nM.
Take `CCOCn1c(Cc2ccccc2)c(C(C)C)c(=O)[nH]c1=O` [EMIVIRINE]: the EC50 in series [1] was 100000 nM; in series [4], more than 10000 nM; in series [5] it was more than 100000 nM; in series [6] it was 80 nM; in series [8], 1500 nM; in [7], 60 nM. In series [2], this compound yielded a CC50 at 96 h of more than 100000 nM.
Turning to `Cc1cc(C#N)cc(C)c1Oc1nc(Nc2ccc(C#N)cc2)nc(N)c1Br` [ETRAVIRINE], the EC50 in [1] turned out to be 300 nM; in series [9], 200 nM; in series [10] it was 100 nM; in series [4], 10 nM; in series [5], 10 nM; in series [11] it was 70 nM. Further, the EC50 in series [6] worked out at 1 nM; in [8], 1 nM; in [12], 30 nM.
On to `Cc1ccnc2c1NC(=O)c1cccnc1N2C1CC1` [NEVIRAPINE], for which the EC50 in series [1] is more than 10000 nM; in series [9] it was more than 20000 nM; in [10], more than 20000 nM; in series [4] it was more than 10000 nM; in series [5], more than 10000 nM; in series [11], 1000 nM. Also, the EC50 is 60 nM in [6], 3000 nM in series [8] and 4000 nM in [12]. This compound returned a CC50 at 96 h in series [2] of more than 100000 nM.
Consider `Cc1cn([C@H]2C[C@H](N=[N+]=[N-])[C@@H](CO)O2)c(=O)[nH]c1=O` [ZIDOVUDINE], for which the EC50 came out at 10 nM in [1]; 8 nM in [9]; 10 nM in [10]; 10 nM in series [3]; 20 nM in series [4]; 10 nM in series [5]. For the same compound, the concentration giving a half-maximal response (EC50) stood at 10 nM in [11], 200 nM in [6], 200 nM in series [8] and 9 nM in [12].
